Results on two compounds are retold here after ChEMBL document CHEMBL4373712, “Bioactivatable Pseudotripeptidization of Cyclic Dipeptides To Increase the Affinity toward Oligopeptide Transporter 1 for Enhanced Oral Absorption: An Application to Cyclo(l-Hyp-l-Ser) (JBP485)” (J Med Chem, 2019).

Series [1] in a line: Oral bioavailability in Sprague-Dawley rat at 12 mg/kg by UPLC-MS/MS analysis. The conditions noted are these: in vivo. Type of series: ADME, organism-based. An outline of the steps: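 Male SD rats, 200-250 g, fasted 12 h with water, n=6. Oral dose of 12 mg/kg as JBP485 equivalent; dose-effect arms at 12 and 100 mg/kg. JBP485 given iv at 6 mg/kg as the reference. Jugular blood taken at 0.083-10 h. Plasma JBP485 by UPLC-MS/MS. Absolute F = (AUCpo×Div)/(AUCiv×Dpo)×100%, using AUC0-t.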

The target in series [2] is T1, Solute carrier family 22 member 1 (Homo sapiens, UniProt O15245).
T1 sequence (O15245 whole entry): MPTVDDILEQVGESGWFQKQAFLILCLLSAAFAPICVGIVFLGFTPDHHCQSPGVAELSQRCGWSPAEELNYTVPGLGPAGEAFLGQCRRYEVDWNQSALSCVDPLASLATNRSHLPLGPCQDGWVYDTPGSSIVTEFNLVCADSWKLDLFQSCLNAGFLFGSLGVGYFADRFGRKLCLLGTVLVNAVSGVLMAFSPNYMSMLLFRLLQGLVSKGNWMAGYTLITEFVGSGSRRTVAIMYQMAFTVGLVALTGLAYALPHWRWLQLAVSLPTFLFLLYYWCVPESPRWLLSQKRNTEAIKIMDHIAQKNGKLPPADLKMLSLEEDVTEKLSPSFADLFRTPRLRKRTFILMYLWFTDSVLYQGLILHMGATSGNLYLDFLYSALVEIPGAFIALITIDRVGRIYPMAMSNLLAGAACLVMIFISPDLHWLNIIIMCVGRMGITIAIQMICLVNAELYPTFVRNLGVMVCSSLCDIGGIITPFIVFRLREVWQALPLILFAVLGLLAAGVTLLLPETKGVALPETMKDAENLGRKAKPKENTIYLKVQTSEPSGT
The series can be described thus: Substrate activity at OCT1 in human Caco2 cells assessed as protein-mediated drug uptake at 0.5 mM measured after 10 mins in absence of OCT1 substrate metformin by UPLC-MS/MS analysis. It is filed as ADME, cell-based. The conditions noted are these: caco-2, 10 min, 500 µM. An outline of the steps: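 Caco-2 cells in 24-well plates took up 0.5 mM compound for 10 min at 37 °C, with or without 50 mM captopril ([…]) or metformin (OCT1-3 substrate). Cells were washed in ice-cold PBS and homogenised in water; lysate protein was measured and drug assayed by UPLC-MS/MS. n=3.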

A short description of series [3]: Half life in pH 4.5 acetate buffer at 5 mM by HPLC analysis. Type of series: physicochemical. An outline of the steps:
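Compound at 5 mM in 0.1 M HCl, pH 4.5 acetate buffer, pH 5.8/6.8/7.2 phosphate buffers, SGF (pH 1.2) and SIF (pH 6.8), prepared per Chinese Pharmacopoeia. Samples taken at 0-20 h and analyzed by HPLC-UV. k = 2.303×slope of log C versus time; t1/2 = 0.693/k.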

In series [4] the target is T2, Solute carrier family 15 member 1 (Homo sapiens, UniProt P46059).
T2 sequence (P46059 whole entry): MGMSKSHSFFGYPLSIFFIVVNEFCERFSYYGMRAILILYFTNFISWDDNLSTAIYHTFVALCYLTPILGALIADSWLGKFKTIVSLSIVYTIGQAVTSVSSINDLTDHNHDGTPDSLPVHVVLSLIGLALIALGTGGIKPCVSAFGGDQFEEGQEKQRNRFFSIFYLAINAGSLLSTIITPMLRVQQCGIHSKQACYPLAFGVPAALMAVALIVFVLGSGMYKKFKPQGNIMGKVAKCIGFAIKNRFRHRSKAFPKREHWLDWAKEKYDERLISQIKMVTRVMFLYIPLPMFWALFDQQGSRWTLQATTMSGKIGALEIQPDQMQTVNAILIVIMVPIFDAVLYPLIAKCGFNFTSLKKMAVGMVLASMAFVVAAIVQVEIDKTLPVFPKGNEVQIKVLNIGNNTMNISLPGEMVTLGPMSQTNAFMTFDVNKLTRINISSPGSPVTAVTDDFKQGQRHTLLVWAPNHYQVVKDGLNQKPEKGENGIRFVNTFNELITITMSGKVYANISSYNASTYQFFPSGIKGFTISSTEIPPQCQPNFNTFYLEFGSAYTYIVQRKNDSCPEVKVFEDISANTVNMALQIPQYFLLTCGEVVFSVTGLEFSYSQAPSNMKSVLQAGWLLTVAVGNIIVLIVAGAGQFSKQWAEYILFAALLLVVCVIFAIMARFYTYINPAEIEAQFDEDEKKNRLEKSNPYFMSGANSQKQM
The experiment in a line: Substrate activity at PEPT1 in human Caco2 cells assessed as protein-mediated drug uptake at 0.5 mM measured after 10 mins in pH 7.4 HBSS buffer by UPLC-MS/MS analysis. It is filed as ADME, cell-based. As to conditions: caco-2, pH 7.4, 10 min, 500 µM. An outline of the steps:
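Caco-2 cells incubated 10 min with 0.5 mM compound in HBSS at pH 6.0 or pH 7.4, washed three times in ice-cold PBS pH 7.4, homogenised. Protein by DC assay; drug by UPLC-MS/MS; n=3.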

Series [5] deals with Rattus norvegicus. The series can be described thus: Anti-hepatitis activity in ANIT-induced Sprague-Dawley rat model of liver injury assessed as reduction in hepatocellular edema at 6.25 to 12.5 mg/kg, ip administered 30 mins prior to ANIT challenge and subsequent dosing at 8, 22, 32, and 46 hrs post ANIT challenge and measured 48 hrs post ANIT challenge by H and E staining-based assay. It is filed as functional, organism-based. An outline of the steps:
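ANIT 50 mg/kg ip liver-injury model in male SD rats, 6 per group. Oral or ip treatment at 30 min before and 8, 22, 32 and 46 h after ANIT. Liver excised at 48 h, fixed in 4% formalin, stained with H&E, and examined microscopically for hepatocellular edema and necrosis.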

The subject of series [6] is Rattus norvegicus. The experiment in a line: Anti-hepatitis activity in ANIT-induced Sprague-Dawley rat model of liver injury assessed as reduction in serum alanine aminotransferase level at 6.25 to 25 mg/kg, po administered 30 mins prior to ANIT challenge and subsequent dosing at 8, 22, 32, and 46 hrs post ANIT challenge and measured 48 hrs post ANIT challenge. Type of series: functional, organism-based. An outline of the steps: (§1)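 ANIT (50 mg/kg ip, olive oil) cholestatic liver injury in male SD rats, 6 per group. Oral or ip dosing (UDCA 100 mg/kg po in CMC-Na) at 30 min before and 8, 22, 32 and 46 h after ANIT. Serum collected at 48 h from the abdominal aorta; ALT and AST activities measured with kits.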

Series [7] concerns Rattus norvegicus. The experiment in a line: Anti-hepatitis activity in ANIT-induced Sprague-Dawley rat model of liver injury assessed as reduction in serum alanine aminotransferase level at 3.125 to 25 mg/kg, po administered 30 mins prior to ANIT challenge and subsequent dosing at 8, 22, 32, and 46 hrs post ANIT challenge and measured 48 hrs post ANIT challenge. Type of series: functional, organism-based. The gist of the method:
as §1

Series [8] is described as follows: Tmax in Sprague-Dawley rat assessed as JBP485 level at 12 mg/kg equiv of JBP485 administered orally by UPLC-MS/MS analysis. It is filed as ADME, organism-based. The conditions noted are these: in vivo, po. An outline of the steps:
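Fasted male SD rats (200–250 g), oral 12 mg/kg (prodrugs calculated as JBP485). Jugular blood 0.083–10 h, centrifuged, plasma JBP485 by UPLC-MS/MS; n=6.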

Calls of active or inactive are those of the source. The calls are words filed in the database; no cut-off is given here.

Broadly, the bioavailability is the share of a dose that reaches the circulation, judged against a reference dose that is usually intravenous. A high value points to good availability. As usually defined, the half-life is the time in which the quantity being followed falls by half. Low readings indicate fast loss, high ones slow loss. Consider `O=C1N[C@@H](CO)C(=O)N2C[C@H](O)C[C@@H]12`, for which the bioavailability in series [1] stood at 21%. The Drug uptake result in series [2] and in series [4] was “Not Active” throughout. In series [3], this compound showed a half-life at 5000 µM greater than 20 h. Also, the outcome in series [5] and in series [6] was Active.
Usually Tmax stands for the time at which the peak concentration occurs. `CC(C)[C@H](N)C(=O)OC[C@@H]1NC(=O)[C@@H]2C[C@@H](O)CN2C1=O`: the Drug uptake entry in series [2] and in series [4] was “Not Active” throughout. Besides, in series [7], the outcome was Active. In series [8], the Tmax was 0.57 h. The compound further came in with a half-life at 5000 µM in series [3] greater than 20 h.
